What was measured:
Don [1] = assay: Growth inhibition of Don-6 cell lines at 1.0 mM concentration; format: functional; conditions: Cricetulus griseus
Method in brief: (§1)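 YT-nu (human neuroblastoma) or Don-6 (Chinese hamster fibroblast) cells in McCoy's 5A with 15% FCS, attached 24 h. Washed, then exposed 1 h at 37 °C to drug at 1 or 0.1 mM in Hanks' BSS. Grown 48 h more in medium, trypsinized and Coulter-counted. % growth inhibition relative to parallel drug-free controls.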

YT-NU [2] = assay: Growth inhibition of YT-nu cell lines at 1.0 mM concentration; format: functional; conditions: Homo sapiens; method in brief: as §1
[3] = system: YT-nu neuroblastoma (Homo sapiens); assay: Compound was tested for growth inhibition of YT-nu cell lines at 0.1 mM concentration
[4] = system: Don-6 fibroblast (Cricetulus griseus); assay: Compound was tested for growth inhibition of Don-6 cell lines at 0.1 mM concentration
Mus musculus [5] = assay: Compound was tested for antitumor activity against the L1210 leukemia in mice at dose of 500(mg/kg)/day intraperitoneally per day; format: functional
Method in brief: (§2)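 L1210 leukemia: young C57BL/6 × DBA/2 F1 male mice, about 20 g, 10 per group, inoculated ip with 1 × 10^6 leukemia cells on day 0. Drug given in 0.9% NaCl ip once daily for 7 days starting day 1. Read-out is %T/C = median survival time of treated/control × 100; weight change averaged between days 1 and 5.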

Mus musculus [6] = assay: Compound was tested for antitumor activity against the L1210 leukemia in mice at dose of 1000 mg/kg/day intraperitoneally per day; format: functional; conditions: route intraperitoneal
Mus musculus [7] = assay: Compound was tested for antitumor activity against the B-16 melanoma in mice at dose of 1000 mg/kg/day intraperitoneally per day; format: functional; conditions: route intraperitoneal
Mus musculus [8] = assay: Compound was tested for antitumor activity against the B-16 melanoma in mice at dose of 500(mg/kg)/day intraperitoneally per day; format: functional
Method in brief: as §2, with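 “B-16 melanoma: young” for “L1210 leukemia: young”, “with 5” for “with 1”, “10^6 melanoma” for “10^6 leukemia”, “for 12” for “for 7”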

Mus musculus [9] = assay: Compound was tested for antitumor activity against the L1210 leukemia in mice at dose of 500 mg/kg intraperitoneally per day; format: functional; conditions: route intraperitoneal; method in brief: as §2
Don [10] = assay: Compound was tested for growth inhibition of Don-6 cell lines at 0.1 mM concentration; format: functional; conditions: Cricetulus griseus; method in brief: as §1
Mus musculus [11] = assay: Compound was tested for antitumor activity against the L1210 leukemia in mice at dose of 400(mg/kg)/day intraperitoneally per day; format: functional; method in brief: as §2
Mus musculus [12] = assay: Compound was tested for antitumor activity against the L1210 leukemia in mice at dose of 800(mg/kg)/day intraperitoneally per day; format: functional; method in brief: as §2
Mus musculus [13] = assay: Compound was tested for antitumor activity against the B-16 melanoma in mice at dose of 400(mg/kg)/day intraperitoneally per day; format: functional
Method in brief: as §2, with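 “B-16 melanoma: young” for “L1210 leukemia: young”, “with 5” for “with 1”, “10^6 melanoma” for “10^6 leukemia”, “for 12” for “for 7”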

Mus musculus [14] = assay: Compound was tested for antitumor activity against the B-16 melanoma in mice at dose of 800(mg/kg)/day intraperitoneally per day; format: functional
Method in brief: as §2, with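 “B-16 melanoma: young” for “L1210 leukemia: young”, “with 5” for “with 1”, “10^6 melanoma” for “10^6 leukemia”, “for 12” for “for 7”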

YT-NU [15] = assay: Compound was tested for growth inhibition of YT-nu cell lines at 0.1 mM concentration; format: functional; conditions: Homo sapiens; method in brief: as §1
Mus musculus [16] = assay: Compound was tested for antitumor activity against the L1210 leukemia in mice at dose of 300(mg/kg)/day intraperitoneally per day; format: functional; method in brief: as §2
Mus musculus [17] = assay: Compound was tested for antitumor activity against the B-16 melanoma in mice at dose of 300(mg/kg)/day intraperitoneally per day; format: functional
Method in brief: as §2, with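 “B-16 melanoma: young” for “L1210 leukemia: young”, “with 5” for “with 1”, “10^6 melanoma” for “10^6 leukemia”, “for 12” for “for 7”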

Mus musculus [18] = assay: Compound was tested for antitumor activity against the L1210 leukemia in mice at dose of 100(mg/kg)/day intraperitoneally per day; format: functional
Method in brief: (§3)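 Male C57BL/6 × DBA/2 F1 mice, about 20 g, 10 per group, inoculated ip with 1 × 10^6 L1210 cells on day 0. From day 1, drug in 0.9% NaCl given ip once daily for 7 days. Weight change recorded between days 1 and 5. Activity expressed as %T/C = median survival time of treated over control × 100.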

Mus musculus [19] = assay: Compound was tested for antitumor activity against the B-16 melanoma in mice at dose of 100(mg/kg)/day intraperitoneally per day; format: functional
Method in brief: as §2, with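 “B-16 melanoma: young” for “L1210 leukemia: young”, “with 5” for “with 1”, “10^6 melanoma” for “10^6 leukemia”, “for 12” for “for 7”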

Mus musculus [20] = assay: Compound was tested for antitumor activity against the L1210 leukemia in mice at dose of 250 mg/kg intraperitoneally per day; format: functional; conditions: route intraperitoneal; method in brief: as §2
Mus musculus [21] = assay: Compound was tested for antitumor activity against the L1210 leukemia in mice at dose of 150(mg/kg)/day intraperitoneally per day; format: functional; method in brief: as §3

Work on `NC(CSc1ccccc1O)C(=O)O` (centres undefined) yielded an inhibition at 1000 µM (Don [1]) of 5% and an inhibition at 1000 µM (YT-NU [2]) of 51%.

`Cc1ccc(O)c(O)c1` was tested, and the inhibition at 1000 µM (Don [1]) was 76%, the inhibition at 1000 µM (YT-NU [2]) was 93% and the inhibition at 100 µM [3] was 48%. It also gave an inhibition at 100 µM [4] of 33%.

For `NC(CSc1cc(CC(N)C(=O)O)cc(O)c1O)C(=O)O` (centres undefined), the inhibition at 1000 µM (Don [1]) was 11%, the T/C (Mus musculus [5]) was 131% and the T/C (Mus musculus [6]) was 150%. The Weight change (Mus musculus [6]) was 1.7 g, the T/C (Mus musculus [7]) was 127% and the Weight change (Mus musculus [7]) was 2.1 g. It also gave a T/C (Mus musculus [8]) of 108%, a Weight change (Mus musculus [8]) of 2.6 g and an inhibition at 1000 µM (YT-NU [2]) of 59%. For the same compound, the Weight change (Mus musculus [9]) was 1.7 g.

In the case of `NC(CSc1nc(CC(N)C(=O)O)c[nH]1)C(=O)O` (centres undefined), the inhibition at 1000 µM (Don [1]) is reported as 0% and the inhibition at 1000 µM (YT-NU [2]) is reported as 7%.

In the case of `NC(CSc1cc(O)c(O)cc1CC(N)C(=O)O)C(=O)O` (centres undefined), the inhibition at 1000 µM (Don [1]) is reported as 41% and the inhibition at 1000 µM (YT-NU [2]) is reported as 61%.

With `Cc1cc(O)c(O)c(SCC(N)C(=O)O)c1` (centres undefined) the inhibition at 100 µM (Don [10]) was 25%, the inhibition at 1000 µM (Don [1]) was 82% and the T/C (Mus musculus [11]) was 143%. The Weight change (Mus musculus [11]) was 1.6 g, the T/C (Mus musculus [12]) was 143% and the Weight change (Mus musculus [12]) was 0.5 g. It also gave a T/C (Mus musculus [13]) of 100%, a Weight change (Mus musculus [13]) of 0.7 g and a T/C (Mus musculus [14]) of 126%. For the same compound, the Weight change (Mus musculus [14]) was -0.4 g, the inhibition at 100 µM (YT-NU [15]) was 44% and the inhibition at 1000 µM (YT-NU [2]) was 84%.

For `NC(CSc1ccc(SCC(N)C(=O)O)c(O)c1O)C(=O)O` (centres undefined), the inhibition at 1000 µM (Don [1]) was 30% and the inhibition at 1000 µM (YT-NU [2]) was 40%.

Compound `NC(CSc1ccc(O)c(O)c1)C(=O)O` (centres undefined) has an inhibition at 100 µM (Don [10]) of 69%, an inhibition at 1000 µM (Don [1]) of 81% and a T/C (Mus musculus [5]) of 150%. For the same compound, the Weight change (Mus musculus [5]) was -1 g, the T/C (Mus musculus [16]) was 138% and the Weight change (Mus musculus [16]) was 0.5 g. For the same compound, the T/C (Mus musculus [17]) was 114%, the Weight change (Mus musculus [17]) was -1.3 g and the T/C (Mus musculus [8]) was 95%. For the same compound, the Weight change (Mus musculus [8]) was -1.5 g, the T/C (Mus musculus [18]) was 113% and the Weight change (Mus musculus [18]) was 1.4 g. The T/C (Mus musculus [19]) was 109%, the Weight change (Mus musculus [19]) was 1.8 g and the inhibition at 100 µM (YT-NU [15]) was 71%. For the same compound, the inhibition at 1000 µM (YT-NU [2]) was 76%.

For `NC(CSc1c(CC(N)C(=O)O)ccc(O)c1O)C(=O)O` (centres undefined), the inhibition at 1000 µM (Don [1]) was 0% and the inhibition at 1000 µM (YT-NU [2]) was 35%.

Compound `NC(CSc1ccc(O)cc1)C(=O)O` (centres undefined) has an inhibition at 1000 µM (Don [1]) of 5%, a T/C (Mus musculus [20]) of 100% and a Weight change (Mus musculus [20]) of 3 g. The inhibition at 1000 µM (YT-NU [2]) was 36%.

For `NC(CSc1cc(CC(N)C(=O)O)c(SCC(N)C(=O)O)c(O)c1O)C(=O)O` (centres undefined), the inhibition at 1000 µM (Don [1]) was 44% and the inhibition at 1000 µM (YT-NU [2]) was 56%.

In the case of `NC(CSc1cc(CC(N)C(=O)O)ccc1O)C(=O)O` (centres undefined), the inhibition at 1000 µM (Don [1]) is reported as 5% and the inhibition at 1000 µM (YT-NU [2]) is reported as 7%.

Work on `NC(CSc1cccc(O)c1O)C(=O)O` (centres undefined) yielded an inhibition at 1000 µM (Don [1]) of 32% and an inhibition at 1000 µM (YT-NU [2]) of 20%.

For `Cl.Cl.NCCSc1cc(CCN)cc(O)c1O`, the inhibition at 1000 µM (Don [1]) was 83%, the T/C (Mus musculus [21]) was 88% and the Weight change (Mus musculus [21]) was -2.1 g. It also gave a T/C (Mus musculus [18]) of 100%, a Weight change (Mus musculus [18]) of 1.1 g and an inhibition at 1000 µM (YT-NU [2]) of 65%. For the same compound, the inhibition at 100 µM [3] was 48% and the inhibition at 100 µM [4] was 73%.

`NCCc1ccc(O)c(O)c1` [DOPAMINE] showed an inhibition at 1000 µM (Don [1]) of 30% and an inhibition at 1000 µM (YT-NU [2]) of 40%.

In the case of `N[C@@H](Cc1ccc(O)c(O)c1)C(=O)O` [LEVODOPA], the inhibition at 1000 µM (Don [1]) is reported as 6% and the inhibition at 1000 µM (YT-NU [2]) is reported as 24%.

Source: ChEMBL document CHEMBL1121845, “Synthesis and antitumor activity of cysteinyl-3,4-dihydroxyphenylalanines and related compounds” (1981)
